The target in assay [1] is T1, 72 kDa type IV collagenase (Homo sapiens, UniProt P08253). Kind of assay: Binding affinity to N-terminal (His6)-MBP tagged full-length human proMMP2 expressed in Escherichia coli BL21(DE3) RIL assessed as reduction in Rhod-cy(WPHPY binding incubated for 30 mins by fluorescence polarization assay. Summed up:
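Competitive fluorescence polarization in PBS. Recombinant tag-free full-length proMMP2 (TEV-cleaved after nickel purification, then ion-exchange and size exclusion) and Rhod-cy(WPHPY) each held at 100 nM, with unlabeled ligand titrated. Read as FP. Triplicate individually prepared samples averaged, reported as mean ± SD. Each experiment repeated at least three times on different days.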
A general note: Fluorescence polarisation rises when a labelled molecule tumbles more slowly, as on binding a larger partner.

Assay [2] deals with T1, 72 kDa type IV collagenase. Kind of assay: Binding affinity to hemopexin domain of proMMP2 in human WM115 cells assessed as inhibition of TIMP2-MMP2 interaction using surface immobilized recombinant TIMP incubated for 1 hr by ELISA based competitive binding assay. Format: cell-based. Summed up: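 His-tagged recombinant TIMP2 (9 pmol/well) captured on Ni-coated wells, blocked with His6 peptide. WM115 serum-free 24 h conditioned medium, concentrated (10 kDa cutoff), mixed with compound in PBS (PBS control) and incubated 1 h at room temperature with shaking. Bound MMP2 detected with anti-MMP2 rabbit mAb, HRP secondary and chemiluminescence. Triplicates averaged, experiment repeated three times.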
In general terms: An ELISA detects its analyte on a solid surface through an enzyme-linked reagent.

In assay [3] the test system is Matrix metalloproteinase-2 (Homo sapiens). Kind of assay: Inhibition of proMMP2 activation in human WM115 cells assessed as decrease in cell invasion at 1 nM to 1 uM incubated for 24 hrs by transwell cell invasion assay.
Assay [4] addresses T1, 72 kDa type IV collagenase. Kind of assay: Inhibition of proMMP2 activation in human WM115 cells assessed as reduction in MMP2 activity at 0.1 nM to 1 uM incubated for 24 hrs by gelatin zymography. Format: cell-based. The gist of the method: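 WM115 cells (600k per well) seeded 8 h in full medium, then 24 h at 37 °C in serum-free medium with compound. Medium concentrated and normalized to 10 μg/mL protein. Run on 7.5% gelatin gel, washed in Triton X-100 buffer, incubated 20 h at 37 °C in CaCl2/ZnCl2 buffer, then Coomassie stained. Three independent experiments.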

In assay [5] the target is T1, 72 kDa type IV collagenase. Kind of assay: Binding affinity to catalytic domain of proMMP2 in human WM115 cells assessed as reduction in TIMP2-mediated inhibition of MMP2 enzyme activity at 0.1 nM to 1 uM incubated for 5 mins using MMP2-specific fluorogenic substrate by fluorescence based assay. Format: cell-based. Summed up:
(§1)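 WM115 serum-free 24 h conditioned medium, concentrated and normalized by BCA. 10 μg protein in TNC buffer (50 mM Tris, 0.15 M NaCl, 10 mM CaCl2, pH 7.5) with compound in PBS, equilibrated 5 min at 37 °C. MMP2-specific fluorogenic substrate (3 μM) added, 20 min at 37 °C, read at Ex 325/Em 393 nm. For the TIMP2 condition, recombinant TIMP2 (10 μL of 1 μg/μL) added to all mixtures. Triplicates, three repeats.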

Assay [6] deals with T1, 72 kDa type IV collagenase. Kind of assay: Binding affinity to of proMMP2 in human WM115 cells assessed as reduction in cell membrane association of proMMP at 10 nM incubated for 15 hrs by immunofluorescence based confocal microscopy. The gist of the method: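 WM115 cells in full medium exposed to 10 nM for 15 h, fixed in 4% paraformaldehyde without permeabilization and blocked in 5% goat serum. Stained overnight at 4 °C with anti-MMP2 (1:500), then Alexa Fluor 594 anti-rabbit (1:2000). Confocal imaging; single-cell intensity quantified over thirty cells per image. Three repeats.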

Assay [7] has as its target T1, 72 kDa type IV collagenase. Kind of assay: Inhibition of proMMP2 activation in human WM115 cells assessed as reduction in MMP2 activity at 0.1 nM to 1 uM incubated for 24 hrs using enzyme-specific fluorogenic substrate by fluorescence based assay. Format: cell-based. Summed up: (§2)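 WM115 cells grown to 80% confluency, then cultured 24 h in serum-free medium containing compound (no-compound control). Medium concentrated and BCA-normalized. 10 μg protein in TNC buffer (pH 7.5) with MMP2- or MMP9-specific fluorogenic substrate (3 μM), incubated 20 min at 37 °C, fluorescence read at Ex 325/Em 393 nm. Triplicates, three repeats.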

Assay [8] has as its target Matrix metalloproteinase-9 (Homo sapiens) (UniProt P14780). The experiment in a line: Inhibition of proMMP9 activation in human WM115 cells assessed as reduction in MMP9 activity at 0.1 nM to 1 uM incubated for 24 hrs using enzyme-specific fluorogenic substrate by fluorescence based assay. Format: cell-based. Summed up: as §2
Assay [9] concerns the target T1, 72 kDa type IV collagenase. The experiment in a line: Inhibition of proMMP2 activation in human WM115 cells assessed as reduction in MMP2 protein expression incubated for 24 hrs by Western blot analysis. Format: cell-based. Summed up: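 WM115 cells treated 24 h in serum-free medium with compound (PBS control). Conditioned medium immunoblotted for MMP2 with HRP secondary and chemiluminescent detection. Three independent blots, each with medium from a fresh cell batch.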
In general terms: Immunoblotting shows a protein as a band on a membrane.

Assay [10] has as its system Matrix metalloproteinase-2 (Homo sapiens). Kind of assay: Inhibition of proMMP2 activation in human WM115 cells assessed as decrease in cell numbers in wound region at 1 nM to 1 uM incubated for 24 hrs by wound-healing scratch assay.
Assay [11] deals with T1, 72 kDa type IV collagenase. Kind of assay: Inhibition of MMP2 in human WM115 cells at 0.1 nM to 1 uM incubated for 5 mins using MMP2-specific fluorogenic substrate by fluorescence based assay. Format: cell-based. Summed up: as §1
The target of assay [12] is T1, 72 kDa type IV collagenase. Kind of assay: Binding affinity to […] expressed in Escherichia coli BL21(DE3) RIL incubated for 30 mins by fluorescence polarization assay.

In ChEMBL document CHEMBL4616672, “Inhibiting Matrix Metalloproteinase-2 Activation by Perturbing Protein-Protein Interactions Using a Cyclic Peptide” (J Med Chem, 2020) one finds Activity, inhibition and Kd data, which are given here for eight compounds.

By Kd is commonly meant the concentration at which binding is half-saturated.

Activity calls are given as the source filed them. *1 amine or outer side, *2 acyl side, *3 side chain or, on linkers, in order; H or OH if unused. Where a SMILES comes first, the peptide text is derived from it. Bridges are numbered along the chain shown (N, C = ends). Triazole bridges read from a SMILES are 1,4-linked. [ ]: non-standard residue; d: D form. The star is where a group is joined. RhodamineB = CCN(CC)c1ccc2c(-c3ccccc3C(=O)*)c3ccc(=[N+](CC)CC)cc-3oc2c1; Lys(N3) = [N-]=[N+]=NCCCC[C@H](N)C(=O)O; X1 = O=C([C@H](Cc1c[nH]nn1)N[*:1])[*:2]; NMeGABA = CN(CCCC(=O)[*:2])[*:1]; Pra = C#CC[C@H](N)C(=O)O

Chain of Matrix metalloproteinase-9 (Homo sapiens) (P14780 whole entry): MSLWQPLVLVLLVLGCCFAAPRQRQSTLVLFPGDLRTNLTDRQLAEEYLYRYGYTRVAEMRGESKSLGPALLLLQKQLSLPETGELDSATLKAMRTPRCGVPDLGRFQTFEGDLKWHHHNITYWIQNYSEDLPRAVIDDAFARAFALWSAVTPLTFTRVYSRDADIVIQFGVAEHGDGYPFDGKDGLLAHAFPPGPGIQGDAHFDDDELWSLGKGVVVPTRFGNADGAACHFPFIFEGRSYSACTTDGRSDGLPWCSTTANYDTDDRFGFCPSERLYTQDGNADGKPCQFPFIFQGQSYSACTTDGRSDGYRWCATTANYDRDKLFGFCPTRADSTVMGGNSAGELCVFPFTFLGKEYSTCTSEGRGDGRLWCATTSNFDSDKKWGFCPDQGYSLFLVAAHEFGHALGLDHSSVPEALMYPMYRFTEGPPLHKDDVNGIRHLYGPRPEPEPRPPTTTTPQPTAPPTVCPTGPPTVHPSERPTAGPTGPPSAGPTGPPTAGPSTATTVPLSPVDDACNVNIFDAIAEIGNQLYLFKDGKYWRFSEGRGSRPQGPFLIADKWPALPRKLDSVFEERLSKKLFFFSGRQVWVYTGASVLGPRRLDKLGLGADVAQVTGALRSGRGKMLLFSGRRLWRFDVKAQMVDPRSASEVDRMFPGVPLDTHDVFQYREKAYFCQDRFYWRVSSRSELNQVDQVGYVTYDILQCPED
T1 sequence (P08253 whole entry): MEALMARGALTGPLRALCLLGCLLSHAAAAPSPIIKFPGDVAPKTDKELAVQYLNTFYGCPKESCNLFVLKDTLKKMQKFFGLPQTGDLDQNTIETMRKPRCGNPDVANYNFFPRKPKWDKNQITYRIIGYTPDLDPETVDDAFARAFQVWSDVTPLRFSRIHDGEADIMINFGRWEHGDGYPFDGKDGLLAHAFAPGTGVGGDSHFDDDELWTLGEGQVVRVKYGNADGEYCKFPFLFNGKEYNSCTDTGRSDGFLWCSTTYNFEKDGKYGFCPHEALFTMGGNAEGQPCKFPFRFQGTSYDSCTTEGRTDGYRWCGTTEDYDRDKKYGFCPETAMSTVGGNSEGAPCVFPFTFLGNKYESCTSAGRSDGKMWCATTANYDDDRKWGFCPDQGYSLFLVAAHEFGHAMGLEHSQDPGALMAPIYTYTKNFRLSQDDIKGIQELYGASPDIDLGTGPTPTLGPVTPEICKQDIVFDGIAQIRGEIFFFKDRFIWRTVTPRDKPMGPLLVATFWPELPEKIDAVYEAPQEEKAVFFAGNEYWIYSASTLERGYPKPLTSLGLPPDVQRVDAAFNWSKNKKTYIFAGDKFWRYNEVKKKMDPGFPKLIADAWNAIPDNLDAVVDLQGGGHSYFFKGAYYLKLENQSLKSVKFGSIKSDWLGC

Consider `C[C@@H]1NC(=O)[C@@H](N)Cc2cn(nn2)CCCC[C@@H](C(N)=O)NC(=O)[C@H](Cc2ccc(O)cc2)NC(=O)[C@@H]2CCCN2C(=O)[C@H](Cc2c[nH]cn2)NC(=O)[C@@H]2CCCN2C1=O` (H-[Pra]APHPY[Lys(N3)]-NH2; triazole 1-7), for which, in assay [1], the result was Active.

In the case of `C[C@@H]1NC(=O)[C@H](Cc2c[nH]c3ccccc23)NC(=O)[C@@H](N)Cc2cn(nn2)CCCC[C@@H](C(N)=O)NC(=O)[C@H](Cc2ccc(O)cc2)NC(=O)[C@@H]2CCCN2C(=O)[C@H](Cc2c[nH]cn2)NC1=O` (H-[Pra]WAHPY[Lys(N3)]-NH2; triazole 1-7), in assay [1], the result was Active.

`C[C@@H]1NC(=O)[C@@H]2CCCN2C(=O)[C@H](Cc2c[nH]c3ccccc23)NC(=O)[C@@H](N)Cc2cn(nn2)CCCC[C@@H](C(N)=O)NC(=O)[C@H](Cc2ccc(O)cc2)NC(=O)[C@@H]2CCCN2C1=O` (H-[Pra]WPAPY[Lys(N3)]-NH2; triazole 1-7): the outcome in assay [1] was Active.

Turning to `C[C@@H]1NC(=O)[C@H](Cc2c[nH]cn2)NC(=O)[C@@H]2CCCN2C(=O)[C@H](Cc2c[nH]c3ccccc23)NC(=O)[C@@H](N)Cc2cn(nn2)CCCC[C@@H](C(N)=O)NC(=O)[C@H](Cc2ccc(O)cc2)NC1=O` (H-[Pra]WPHAY[Lys(N3)]-NH2; triazole 1-7), the result in assay [1] was Active.

For the compound `C[C@@H]1NC(=O)[C@@H]2CCCN2C(=O)[C@H](Cc2c[nH]cn2)NC(=O)[C@@H]2CCCN2C(=O)[C@H](Cc2c[nH]c3ccccc23)NC(=O)[C@@H](N)Cc2cn(nn2)CCCC[C@@H](C(N)=O)NC1=O` (H-[Pra]WPHPA[Lys(N3)]-NH2; triazole 1-7), the result in [1] was Active.

In the case of `NC(=O)[C@@H]1CCCCn2cc(nn2)C[C@H](N)C(=O)N[C@@H](Cc2c[nH]c3ccccc23)C(=O)N2CCC[C@H]2C(=O)N[C@@H](Cc2c[nH]cn2)C(=O)N2CCC[C@H]2C(=O)N[C@@H](Cc2ccc(O)cc2)C(=O)N1` (H-[Pra]WPHPY[Lys(N3)]-NH2; triazole 1-7), the result in assay [2] and in assay [6] was Active. For the same compound, the inhibition entry in [3], in assay [7] and in [10] was “Active” each time. In addition, the inhibition result in assay [4] and in assay [9] was “Dose-dependent effect” in each case. Further, the outcome in [5] was inactive. Besides, the inhibition entry in [8] and in [11] was “inactive” throughout.

`NCCCC[C@H](NC(=O)[C@H](Cc1ccc(O)cc1)NC(=O)[C@@H]1CCCN1C(=O)[C@H](Cc1c[nH]cn1)NC(=O)[C@@H]1CCCN1C(=O)[C@H](Cc1c[nH]c2ccccc12)NC(=O)[C@@H](N)Cc1c[nH]nn1)C(N)=O` (H-[X1]WPHPYK-NH2): the inhibition entry in [7] is “inactive”.

In assay [12], `CCN(CC)c1ccc2c(-c3ccccc3C(=O)N(C)CCCC(=O)N[C@H]3Cc4cn(nn4)CCCC[C@@H](C(N)=O)NC(=O)[C@H](Cc4ccc(O)cc4)NC(=O)[C@@H]4CCCN4C(=O)[C@H](Cc4c[nH]cn4)NC(=O)[C@@H]4CCCN4C(=O)[C@H](Cc4c[nH]c5ccccc45)NC3=O)c3ccc(=[N+](CC)CC)cc-3oc2c1` (RhodamineB-[NMeGABA][Pra]WPHPY[Lys(N3)]-NH2; triazole 2-8) displayed a Kd of 280 nM. The result in assay [1] was Active.
